# Values joined by “and” are separate entries in the source; they are usually repeats but may differ in a detail not shown here. Equal entries are not always repeated.
# Test system: HEK-293T
# Experiment: Multiplex assay against HEK293T
# Type: toxicity, cell-based
# Details: human, number of replicates 2
# Outline: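 Imaging took place on a CQ1 microscope at 37°C and 5% CO2 once compound had been added to live cells stained at seeding with Hoechst33342, BioTracker Green Microtubule Cytoskeleton Dye, MitoTracker Red and Annexin V Alexa Fluor 680. CellPathfinder machine-learning gating classed cells as Hoechst high-intensity objects or normal cells, classed normal cells as having healthy, pyknosed or fragmented nuclei, and classed pyknosed cells as mitotic or apoptotic. Tubulin, mitochondrial-mass and membrane-permeability phenotypes are per cents of the healthy-nucleus cells.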
# [1] = 12 h, 1 µM, compound concentration 1 uM
# [2] = 12 h, 10 µM, compound concentration 10 uM
# [3] = 24 h, 1 µM, compound concentration 1 uM
# [4] = 24 h, 10 µM, compound concentration 10 uM
# [5] = 48 h, 1 µM, compound concentration 1 uM
# [6] = 48 h, 10 µM, compound concentration 10 uM
structure (smiles),measurement,setting,value
COc1nc2ccc([C@@](O)(c3ccc(Cl)cc3)c3cncn3C)cc2c(Cl)c1Cc1ccc(-n2cccn2)cc1 [JNJ-53721590],Population Apoptotic (%),[1],43% and 52%
same,Population Fragmented Nuclei (%),[1],4% and 2%
same,Population Healthy Nuclei (%),[1],81%
same,Population Hoechst High Intensity Objects (%),[1],7%
same,Population Membrane Permeable-Phenotype (%),[1],4% and 5%
same,Population Mitochondria Different-Phenotype (%),[1],26%
same,Population Mitotic Cells (%),[1],56% and 47%
same,Population Normal (%),[1],92%
same,Population Pyknosed Nuclei (%),[1],13% and 15%
same,Population Tubulin-Different-Phenotype (%),[1],74% and 70%
same,Total Cell Count,[1],675 and 403
same,Population Apoptotic (%),[2],41% and 64%
same,Population Fragmented Nuclei (%),[2],2%
same,Population Healthy Nuclei (%),[2],88%
same,Population Hoechst High Intensity Objects (%),[2],6%
same,Population Membrane Permeable-Phenotype (%),[2],21% and 12%
same,Population Mitochondria Different-Phenotype (%),[2],24%
same,Population Mitotic Cells (%),[2],58% and 35%
same,Population Normal (%),[2],93%
same,Population Pyknosed Nuclei (%),[2],9% and 8%
same,Population Tubulin-Different-Phenotype (%),[2],94%
same,Total Cell Count,[2],831 and 720
same,Population Apoptotic (%),[3],42% and 54%
same,Population Fragmented Nuclei (%),[3],6% and 3%
same,Population Healthy Nuclei (%),[3],84% and 87%
same,Population Hoechst High Intensity Objects (%),[3],8% and 7%
same,Population Membrane Permeable-Phenotype (%),[3],4% and 1%
same,Population Mitochondria Different-Phenotype (%),[3],11% and 15%
same,Population Mitotic Cells (%),[3],57% and 45%
same,Population Normal (%),[3],91% and 92%
same,Population Pyknosed Nuclei (%),[3],8%
same,Population Tubulin-Different-Phenotype (%),[3],57% and 53%
same,Total Cell Count,[3],1025 and 592
same,Population Apoptotic (%),[4],37% and 57%
same,Population Fragmented Nuclei (%),[4],2% and 1%
same,Population Healthy Nuclei (%),[4],87% and 84%
same,Population Hoechst High Intensity Objects (%),[4],5% and 8%
same,Population Membrane Permeable-Phenotype (%),[4],16% and 11%
same,Population Mitochondria Different-Phenotype (%),[4],19% and 23%
same,Population Mitotic Cells (%),[4],62% and 42%
same,Population Normal (%),[4],94% and 91%
same,Population Pyknosed Nuclei (%),[4],9% and 13%
same,Population Tubulin-Different-Phenotype (%),[4],95% and 96%
same,Total Cell Count,[4],856 and 731
same,Population Apoptotic (%),[5],18% and 38%
same,Population Fragmented Nuclei (%),[5],10% and 8%
same,Population Healthy Nuclei (%),[5],86% and 85%
same,Population Hoechst High Intensity Objects (%),[5],8% and 11%
same,Population Membrane Permeable-Phenotype (%),[5],5% and 2%
same,Population Mitochondria Different-Phenotype (%),[5],2% and 7%
same,Population Mitotic Cells (%),[5],81% and 61%
same,Population Normal (%),[5],91% and 88%
same,Population Pyknosed Nuclei (%),[5],3% and 6%
same,Population Tubulin-Different-Phenotype (%),[5],37% and 39%
same,Total Cell Count,[5],2031 and 1111
same,Population Apoptotic (%),[6],40% and 52%
same,Population Fragmented Nuclei (%),[6],5% and 6%
same,Population Healthy Nuclei (%),[6],90% and 87%
same,Population Hoechst High Intensity Objects (%),[6],10% and 12%
same,Population Membrane Permeable-Phenotype (%),[6],28% and 21%
same,Population Mitochondria Different-Phenotype (%),[6],3% and 4%
same,Population Mitotic Cells (%),[6],60% and 47%
same,Population Normal (%),[6],89% and 87%
same,Population Pyknosed Nuclei (%),[6],4% and 5%
same,Population Tubulin-Different-Phenotype (%),[6],93% and 95%
same,Total Cell Count,[6],993 and 855
CN1CCc2cc(Cl)c(O)cc2[C@@H](c2ccccc2)C1.Cl,Population Apoptotic (%),[1],48% and 46%
same,Population Fragmented Nuclei (%),[1],3% and 4%
same,Population Healthy Nuclei (%),[1],84% and 85%
same,Population Hoechst High Intensity Objects (%),[1],7% and 5%
same,Population Membrane Permeable-Phenotype (%),[1],5% and 3%
same,Population Mitochondria Different-Phenotype (%),[1],23% and 12%
same,Population Mitotic Cells (%),[1],51% and 53%
same,Population Normal (%),[1],92% and 94%
same,Population Pyknosed Nuclei (%),[1],12% and 10%
same,Population Tubulin-Different-Phenotype (%),[1],50% and 47%
same,Total Cell Count,[1],505 and 645
same,Population Apoptotic (%),[2],40% and 55%
same,Population Fragmented Nuclei (%),[2],4%
same,Population Healthy Nuclei (%),[2],87% and 85%
same,Population Hoechst High Intensity Objects (%),[2],6% and 8%
same,Population Membrane Permeable-Phenotype (%),[2],3% and 4%
same,Population Mitochondria Different-Phenotype (%),[2],11%
same,Population Mitotic Cells (%),[2],59% and 45%
same,Population Normal (%),[2],93% and 91%
same,Population Pyknosed Nuclei (%),[2],8% and 9%
same,Population Tubulin-Different-Phenotype (%),[2],54% and 52%
same,Total Cell Count,[2],819 and 669
same,Population Apoptotic (%),[3],47% and 31%
same,Population Fragmented Nuclei (%),[3],6% and 5%
same,Population Healthy Nuclei (%),[3],83% and 88%
same,Population Hoechst High Intensity Objects (%),[3],7%
same,Population Membrane Permeable-Phenotype (%),[3],1% and 3%
same,Population Mitochondria Different-Phenotype (%),[3],8% and 3%
same,Population Mitotic Cells (%),[3],52% and 68%
same,Population Normal (%),[3],92%
same,Population Pyknosed Nuclei (%),[3],9% and 6%
same,Population Tubulin-Different-Phenotype (%),[3],25% and 24%
same,Total Cell Count,[3],778 and 975
same,Population Apoptotic (%),[4],38% and 37%
same,Population Fragmented Nuclei (%),[4],7% and 8%
same,Population Healthy Nuclei (%),[4],88% and 87%
same,Population Hoechst High Intensity Objects (%),[4],8% and 7%
same,Population Membrane Permeable-Phenotype (%),[4],5% and 4%
same,Population Mitochondria Different-Phenotype (%),[4],3%
same,Population Mitotic Cells (%),[4],61% and 62%
same,Population Normal (%),[4],91% and 92%
same,Population Pyknosed Nuclei (%),[4],4%
same,Population Tubulin-Different-Phenotype (%),[4],35% and 38%
same,Total Cell Count,[4],1332 and 988
same,Population Apoptotic (%),[5],10% and 5%
same,Population Fragmented Nuclei (%),[5],10% and 11%
same,Population Healthy Nuclei (%),[5],85% and 84%
same,Population Hoechst High Intensity Objects (%),[5],8% and 9%
same,Population Membrane Permeable-Phenotype (%),[5],3% and 6%
same,Population Mitochondria Different-Phenotype (%),[5],1% and 0%
same,Population Mitotic Cells (%),[5],89% and 94%
same,Population Normal (%),[5],91% and 90%
same,Population Pyknosed Nuclei (%),[5],3%
same,Population Tubulin-Different-Phenotype (%),[5],10% and 14%
same,Total Cell Count,[5],1964 and 2487
same,Population Apoptotic (%),[6],6% and 16%
same,Population Fragmented Nuclei (%),[6],22% and 20%
same,Population Healthy Nuclei (%),[6],75% and 77%
same,Population Hoechst High Intensity Objects (%),[6],9% and 10%
same,Population Membrane Permeable-Phenotype (%),[6],10%
same,Population Mitochondria Different-Phenotype (%),[6],0%
same,Population Mitotic Cells (%),[6],93% and 83%
same,Population Normal (%),[6],90% and 89%
same,Population Pyknosed Nuclei (%),[6],2%
same,Population Tubulin-Different-Phenotype (%),[6],20% and 21%
same,Total Cell Count,[6],3504 and 2430

# Source: ChEMBL document CHEMBL5303300, “EUbOPEN Chemogenomics Library - Multiplex” (2023)
